Assay results of several laboratories.
Protocols differ between the studies behind these lines.
CHEK2: Serine/threonine-protein kinase Chk2 (CHEK2, Homo sapiens, UniProt O96017)

SMILES	target	assay	setting	measurement	result
CCC1(CC)NC(=O)c2c(c3ccc(Cl)c(Cl)c3n2C)C1C#N (stereo not drawn)	CHEK2	thermal stability, DSF	10 µM	ΔTm	-0.2 °C
CCN(CC)CCNC(=O)c1c(C)[nH]c(/C=C2\C(=O)Nc3ccc(F)cc32)c1C	CHEK2	cell-free assay	0.5 µM	remaining signal	7.13%
CC1(C)NC(=O)c2[nH]c3c(Cl)c(Cl)ccc3c2C1C#N (stereo not drawn)	CHEK2	thermal stability, DSF	10 µM	ΔTm	-0.1 °C
CN(C)C1CCN(CC#Cc2nn(C3CCCC3)c3nc(NCc4ccccc4)ncc23)C1 (stereo not drawn)	CHEK2	enzyme activity, inhibitor, FRET	1 µM	inhibition	7%
Cn1c2c(c3ccc(Cl)c(Cl)c31)C(C#N)C1(CCOCC1)NC2=O (stereo not drawn)	CHEK2	thermal stability, DSF	10 µM	ΔTm	-0.3 °C
CC(=O)C1=C(C)N(c2cccc(C(F)(F)F)c2)C(=O)N[C@@H]1c1ccc(C#N)nc1	CHEK2	cell-free assay, competition with immobilised ligand	1 µM	remaining binding	85.6%
CNC(=O)c1cc(Oc2ccc(NC(=O)Nc3ccc(Cl)c(C(F)(F)F)c3)cc2)ccn1	CHEK2	enzyme activity, inhibitor	10 µM	inhibition	6%
COc1cc(Nc2c(C#N)cnc3cc(OCCCN4CCN(C)CC4)c(OC)cc23)c(Cl)cc1Cl	CHEK2	cell-free assay	0.5 µM	remaining signal	21.7%
Cn1c2c(Cl)c(Cl)ccc2c2cc(N)[nH]c(=O)c21	CHEK2	thermal stability, DSF	10 µM	ΔTm	0.1 °C
CN([C@@H]1CCc2c(CC(=O)O)c3cc(S(C)(=O)=O)ccc3n2C1)S(=O)(=O)c1ccc(F)cc1	CHEK2	cell-free assay, competition with immobilised ligand	1 µM	remaining binding	100%
Cn1c2c(c3ccc(Cl)c(Cl)c31)C(C#N)C1(CCCC1)NC2=O (stereo not drawn)	CHEK2	thermal stability, DSF	10 µM	ΔTm	0 °C
CN(C)CC#Cc1ccc(OCCCc2sc(N3CCc4cccc(C(=O)Nc5nc6ccccc6s5)c4C3)nc2C(=O)O)c(F)c1	CHEK2	cell-free assay, competition with immobilised ligand	1 µM	remaining binding	100%
Cc1cnc(NC2CCOCC2)nc1-n1cnc(C(=O)NC(CN)c2cc(F)cc(Cl)c2)c1 (stereo not drawn)	Serine/threonine-protein kinase Chk2 (CHEK2, Homo sapiens, UniProt O96017, I157T)	enzyme activity, inhibitor, radiometric	1 µM	remaining activity	82%
CS(=O)(=O)N1CCCC(NC(=O)[C@H](CCC2CCCCC2)NC(=O)c2ccc(CNc3ncnc4c3nnn4-c3ccccc3)cc2)C1 (stereo partly drawn)	CHEK2	cell-free assay, competition with immobilised ligand	0.1 µM	remaining binding	100%
Cc1cc(NC(=O)c2cccc3cc(-c4cccc5[nH]nc(N)c45)ccc23)ccc1F	CHEK2	enzyme activity, inhibitor	0.1 µM	activity vs control	102%
CCN1CCC2(CC1)NC(=O)c1c(c3ccc(Cl)c(Cl)c3n1C)C2C#N (racemic)	CHEK2	thermal stability, DSF	10 µM	ΔTm	-0.2 °C
C#Cc1cccc(Nc2ncnc3cc(OCCOC)c(OCCOC)cc23)c1	CHEK2	cell-free assay	0.5 µM	remaining signal	100%
Cc1ccc(Nc2nccc(N(C)c3ccc4c(C)n(C)nc4c3)n2)cc1S(N)(=O)=O	Serine/threonine-protein kinase Chk2 (CHEK2, Homo sapiens, UniProt O96017, R145W)	enzyme activity, inhibitor	10 µM	inhibition	28%
Cn1c2c(Cl)c(Cl)ccc2c2cn[nH]c(=O)c21	CHEK2	thermal stability, DSF	10 µM	ΔTm	-0.4 °C
CCCCN(CCCC)C(=O)CN1C[C@H](c2cc(OC)c3c(c2)OCO3)[C@@H](C(=O)O)[C@@H]1CC(C)(C)CCC	CHEK2	cell-free assay, competition with immobilised ligand	1 µM	remaining binding	100%
O=C1Nc2ccc(Cl)cc2C1=Cc1cc(Cl)c(O)c(Cl)c1	CHEK2	cell-free assay	0.5 µM	remaining signal	70.2%
O=C1CCc2cc(Nc3cc(OC4CCOCC4)c([N+](=O)[O-])cc3Cl)ccc2N1	CHEK2	cell-free assay, competition with immobilised ligand	1 µM	remaining binding	69%
Cc1ccc(NC(=O)c2ccc(C)c(C(F)(F)F)c2)cc1C#Cc1nn(C2CCC(O)CC2)c2ncnc(N)c12 (stereo not drawn)	CHEK2	cell-free assay	10 µM	remaining signal	111%
CN([C@@H]1CCc2c(CC(=O)O)c3ccccc3n2C1)S(=O)(=O)c1ccc(F)cc1	CHEK2	cell-free assay, competition with immobilised ligand	1 µM	remaining binding	100%
COc1cc2nccc(Oc3ccc(NC(=O)Nc4ccc(F)cc4F)c(F)c3)c2cc1OC	CHEK2	thermal stability, DSF	10 µM	ΔTm	5 to 10 °C
CO[C@@H](C)c1c(Nc2ccc([C@H](N(C)C(=O)C3CCS(=O)(=O)CC3)C(F)(F)F)cc2)cnc2cc(Cl)nn12	CHEK2	cell-free assay, competition with immobilised ligand	1 µM	remaining binding	90%
O=C1NC(=O)c2c1c1c3ccccc3[nH]c1n1cncc21	CHEK2	cell-free assay	0.5 µM	remaining signal	21.2%
